# From PubChem
# 697 NFkB inh = lowers PMA/ionomycin-induced NF-kB signal in 697 B cells. 697 B-cell NF-kB luciferase reporter, 16 h. inhibition, % at 4 µM. actives 0.33% (n = 330,000); in the data active = inhibition above about 35%
# aDG glyco up = increases alpha dystroglycan glycosylation. activation, % at 10 µM. Pro5-aDG cells, alpha-DG glycosylation AlphaScreen (IIH6); 0% Pro5, 100% B10-LARGE cell signal. actives 0.22% (n = 360,000);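 active = activation of at least 8% versus controls, or a plate z-score of at least 8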;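 note: Pro5 are CHO cells carrying HIG-tagged alpha-DG that lacks glycosylation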
# NR2E3 ag-1 = human photoreceptor-specific nuclear receptor agonism; Q9Y5X4; CHO-S Gal4-NCOR/VP16-NR2E3 two-hybrid, luciferase; inhibition of corepressor binding, % at 3.98 µM; actives 0.35% (n = 360,000);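 active = inhibition above the mean of all tested compounds plus 3 SD, cut at about 70% in these data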;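 note: 0% = DMSO with NR2E3 transfected cells and 100% = cells lacking NR2E3 construct; higher means lower luciferase signal from less NR2E3 corepressor binding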
# Target sequence (Q9Y5X4 whole entry, looked up, the tested form may be a part): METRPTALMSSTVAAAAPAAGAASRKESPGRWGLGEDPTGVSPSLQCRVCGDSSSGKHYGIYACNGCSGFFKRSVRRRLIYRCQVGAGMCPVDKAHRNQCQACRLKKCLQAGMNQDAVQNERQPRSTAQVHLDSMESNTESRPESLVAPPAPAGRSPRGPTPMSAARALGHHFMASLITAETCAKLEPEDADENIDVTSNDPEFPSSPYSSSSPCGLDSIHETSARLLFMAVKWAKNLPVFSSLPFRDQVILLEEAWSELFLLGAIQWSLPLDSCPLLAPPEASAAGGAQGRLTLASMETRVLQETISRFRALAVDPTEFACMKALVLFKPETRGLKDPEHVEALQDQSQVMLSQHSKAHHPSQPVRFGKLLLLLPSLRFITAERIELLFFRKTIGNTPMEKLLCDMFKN
# MPTP block = permeability transition pore inhibition; actives 1.4% (n = 360,000); inhibition, % at 10 µM; isolated mouse mitochondria, Ca2+ swelling absorbance, 30 min;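 active = inhibition of 50% or more, scaled per plate between neutral and stimulator controls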;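 note: 0% = DMSO wells given calcium and 100% = 1 mM EGTA wells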
# Jurkat NFkB inh = inhibitors of the PMA/ionomycin-induced NF-kB reporter in Jurkat cells; PMA/ionomycin-induced NF-kB luciferase reporter, luminescence; inhibition, % at 4 µM; actives 0.53% (n = 330,000); in the data active = inhibition above about 50%
# NR2E3 ag-2 = activates human photoreceptor nuclear receptor NR2E3 | GST-NR2E3/biotin-RetCOR TR-FRET, 1536-well | actives 0.12% (n = 320,000) | Q9Y5X4 | inhibition of corepressor binding, % at 4.78 µM;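 active = percent inhibition above the cutoff of mean plus 3 SD of all tested compounds, set per screening campaign, cut at about 20% in these data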;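 note: 0% = DMSO wells and 100% = biotin wells as full block of FRET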
#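 System: GST-tagged NR2E3 plus biotinylated RetCOR corepressor; Amount: 1.35 nM GST-tagged NR2E3 final; Dosing: single nominal compound dose of 4.8 µM; Schedule: 5 h incubation at 4 °C; Technique: TR-FRET with europium anti-GST and streptavidin-D2, 340 nm excitation; Controls: biotin wells as high control, 0.6% DMSO wells as low control.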
# NR2E3 ag confirm = confirmation of human NR2E3 agonists; shares compounds with NR2E3 ag-1; CHO-S mammalian two-hybrid NR2E3-NCOR, luciferase luminescence; inhibition, % at 3.98 µM; actives 51% (n = 2,300); AID 624378;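 active = average inhibition above a cutoff equal to the mean inhibition of all tested compounds plus one SD, cut at about 70% in these data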;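 note: 0% = DMSO in NR2E3 cells and 100% = DMSO in cells lacking NR2E3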
# VP16 counter = counter-screen for NR2E3 agonists: GAL4-VP16 reporter inhibitors | shares compounds with NR2E3 ag-1 | CHO-S GAL4-VP16 luciferase reporter, luminescence | inhibition, % at 3.98 µM | actives 29% (n = 2,300) | AID 624379;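 active = mean inhibition above a cutoff equal to the average over all tested compounds plus one standard deviation, cut at about 70% in these data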;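 note: luciferase from a UAS reporter driven by GAL4-VP16 transactivation; 0% = DMSO with VP16-transfected cells and 100% = DMSO with cells lacking VP16; higher means less reporter light so more repression of VP16 activity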
# * marks the source's active call; other numbers are inactive results; x = no result shown. An excerpt weighted towards active compounds, which were near 2.4% of everything screened.
SMILES,697 NFkB inh,aDG glyco up,NR2E3 ag-1,MPTP block,Jurkat NFkB inh,NR2E3 ag-2,NR2E3 ag confirm,VP16 counter
Cc1cc(C)n2nc(SCC(=O)NC(=O)c3ccccc3)nc2n1,12,0,-31,-1,3,x,x,x
COC(=O)CN1C(=O)N/C(=C/c2ccccc2OC)C1=O,1,0,10,-2,-5,1,x,x
COc1cccc(/C=C2\SC(=S)N(CCCC(=O)Nc3cccc(C(=O)O)c3)C2=O)c1,x,0,68,1,x,x,23,58
COc1cnc(-c2ccccn2)nc1Sc1ccc(F)cc1,-11,4,67,-1,-2,2,29,-8
CCn1c(=N)c(C(=O)NC)cc2c(=O)n3cccc(C)c3nc21,x,0,-36,-3,x,x,x,x
Clc1cc2cccnc2c2ncccc12,11,3,83*,-2,19,1,95*,12
Cc1ccc(C2=NS(=O)(=O)N(C)C(C(=O)Nc3ccc4c(c3)OCO4)=C2)cc1,0,0,49,9,-9,4,33,42
O=S(=O)(c1ccc(F)cc1)n1cnc2ccccc21,-18,0,4,0,1,-1,x,x
C(=N\N1CCN(Cc2ccccc2)CC1)/c1ccc(-c2ccccc2)cc1,-1,-1,13,-1,-5,-1,x,x
COC(=O)c1ccc(NC(=O)Nc2ccc(OC)cc2)cc1,-13,1,-21,8,-20,4,x,x
Cn1cccc1/C=N\NC(=O)Cc1ccc(Br)c2ccccc12,-16,4,48,43,24,3,28,54
Cc1sc2ncnc(NCC(c3ccccc3)N(C)C)c2c1C (stereo unspecified),0,0,1,4,7,4,x,x
CC(=O)NCCC(=O)Nc1ccc(F)cc1C,5,2,6,0,-4,-2,x,x
CCOC(=O)Cc1c(C)nc2c(C#N)c[nH]n2c1=O,1,0,12,-3,-5,1,x,x
CC(=O)N1CCCc2ccc(NS(=O)(=O)c3ccc(C)c(C)c3)cc21,-24,1,67,6,2,-1,60,48
COc1cc(NC(=O)c2cccc3c(-c4cccnc4)coc23)cc(OC)c1OC,x,0,51,4,x,x,13,42
O=C(O)CSc1ncnc2sc(-c3ccccc3)cc12,-18,0,-40,0,5,2,x,x
COc1cccc(C(=O)Nc2ccc3[nH]ncc3c2)c1,-45,0,-29,0,-70,1,x,x
CN(c1ccccc1)S(=O)(=O)c1cccc(NC(=O)CSc2nncs2)c1,-35,6,70,5,9,3,66,76*
COCc1ccc(CN2CCC(n3nccc3NC(=O)CCCc3ccccc3)CC2)o1,9,0,-7,-2,4,0,x,x
CC(C)C(NC(=O)Cc1ccccc1)C(=O)N1CCN(c2cccc(Cl)c2)CC1 (stereo unspecified),-16,3,63,4,14,0,65,42
O=C(NC(=O)N1CCN(c2cccc(Cl)c2)CC1)c1ccc(Cl)cc1,33,0,80*,1,12,0,95*,54
COc1cnc(-c2ccccn2)nc1Sc1ccccc1,-23,6,94*,-3,-15,5,35,1
Cc1ccccc1Oc1cc(-n2ncc(Cl)c(Cl)c2=O)ncn1,x,-1,49,2,x,-16,63,-18
